In ChEMBL document CHEMBL1137772, “Site-activated multifunctional chelator with acetylcholinesterase and neuroprotective-neurorestorative moieties for Alzheimer's therapy” (J Med Chem, 2009):
The source made the active and inactive calls. The calls are words filed in the database; no cut-off is given here.

Key:
SH-SY5Y [1] = assay: Cytotoxicity against human SH-SY5Y cells assessed as cell viability at 1 uM after 48 hrs by MTT assay relative to control; type: cell-based
Method in brief: (§1)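 Human SH-SY5Y neuroblastoma cells were exposed to compound for 48 h, and viability was read by MTT assay. Mean ± SEM of three independent experiments.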

SH-SY5Y [2] = assay: Cytotoxicity against human SH-SY5Y cells assessed as decrease in cell viability at 10 uM after 48 hrs by MTT assay relative to control; type: cell-based; method in brief: as §1
SH-SY5Y [3] = assay: Cytotoxicity against human SH-SY5Y cells assessed as decrease in cell viability at 25 uM after 48 hrs by MTT assay relative to control; type: cell-based; method in brief: as §1
SH-SY5Y [4] = assay: Cytotoxicity against human SH-SY5Y cells assessed as decrease in cell viability at 50 uM after 48 hrs by MTT assay relative to control; type: cell-based; method in brief: as §1
[5] = biological target: T1, Acetylcholinesterase (Rattus norvegicus) (UniProt P37136); assay: Inhibition of AChE in Wistar rat brain homogenates at 1 uM by Ellman's method; type: tissue-based; conditions: TDE = time-dependent effect
T1 sequence (whole entry): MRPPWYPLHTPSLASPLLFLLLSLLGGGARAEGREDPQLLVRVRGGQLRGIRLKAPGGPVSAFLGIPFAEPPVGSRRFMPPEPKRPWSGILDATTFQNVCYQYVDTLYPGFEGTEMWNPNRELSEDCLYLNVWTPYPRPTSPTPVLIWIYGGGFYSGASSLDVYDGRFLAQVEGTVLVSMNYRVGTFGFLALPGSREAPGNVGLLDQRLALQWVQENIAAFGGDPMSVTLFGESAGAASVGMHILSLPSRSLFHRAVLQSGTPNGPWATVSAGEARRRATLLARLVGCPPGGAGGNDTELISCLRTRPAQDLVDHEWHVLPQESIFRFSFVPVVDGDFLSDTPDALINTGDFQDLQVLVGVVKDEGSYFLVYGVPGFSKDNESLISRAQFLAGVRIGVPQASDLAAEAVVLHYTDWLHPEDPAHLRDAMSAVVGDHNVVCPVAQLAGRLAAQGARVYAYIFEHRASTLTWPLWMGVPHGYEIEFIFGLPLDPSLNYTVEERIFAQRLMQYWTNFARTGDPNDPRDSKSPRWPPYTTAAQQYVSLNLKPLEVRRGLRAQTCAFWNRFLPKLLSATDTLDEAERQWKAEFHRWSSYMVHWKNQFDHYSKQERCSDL
Method in brief: (§2)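 Modified Ellman method on rat brain homogenate enzymes, with acetylthiocholine as AChE substrate and butyrylthiocholine as BuChE substrate. For concentration–response, enzymes were preincubated with inhibitor for 3 h, and IC50 was obtained by nonlinear curve fitting. Mean ± SEM of three to five independent experiments, each in triplicate. The 1 µM AChE inhibition was followed as a time course.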

[6] = biological target: Butyrylcholinesterase (Rattus norvegicus) (UniProt Q9JKC1); assay: Inhibition of BuChE in Wistar rat brain homogenates at 1 uM by Ellman's method; type: tissue-based; conditions: TDE = time-dependent effect
Acetylcholinesterase = biological target: T2, Acetylcholinesterase (Rattus norvegicus, UniProt P37136); assay: Inhibition of AChE in Wistar rat brain homogenates by Ellman's method; type: tissue-based; method in brief: as §2
T2 sequence (P37136 whole entry): T1 sequence (whole entry)

Butyrylcholinesterase = Butyrylcholinesterase (Rattus norvegicus, UniProt Q9JKC1); assay: Inhibition of BuChE in Wistar rat brain homogenates by Ellman's method; type: tissue-based; method in brief: as §2
Rattus norvegicus = organism: Rattus norvegicus; assay: Selectivity ratio of IC50 for BuChE to IC50 for AChE in Wistar rat brain homogenates; type: tissue-based; method in brief: as §2
[7] = biological target: Acetylcholinesterase (Electrophorus electricus) (UniProt O42275); assay: Induction of electric eel AChE-mediated drug hydrolysis assessed as release of HLA20-iron complex at 0.2 mM by UV visible spectroscopy in presence of FeSO4
Method in brief: (§3)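 UV/vis absorption spectra were recorded in 5% NH4Ac, pH 7. Prochelator (0.2 mM) was activated before adding CuSO4 or FeSO4 (0.2 mM).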

[8] = biological target: Acetylcholinesterase (Electrophorus electricus) (UniProt O42275); assay: […] of electric eel AChE-mediated drug hydrolysis assessed as release of HLA20-copper complex at 0.2 mM by UV visible spectroscopy in presence of CuSO4; method in brief: as §3

Sequence of Acetylcholinesterase (Electrophorus electricus) (O42275 24-633 limits assumed): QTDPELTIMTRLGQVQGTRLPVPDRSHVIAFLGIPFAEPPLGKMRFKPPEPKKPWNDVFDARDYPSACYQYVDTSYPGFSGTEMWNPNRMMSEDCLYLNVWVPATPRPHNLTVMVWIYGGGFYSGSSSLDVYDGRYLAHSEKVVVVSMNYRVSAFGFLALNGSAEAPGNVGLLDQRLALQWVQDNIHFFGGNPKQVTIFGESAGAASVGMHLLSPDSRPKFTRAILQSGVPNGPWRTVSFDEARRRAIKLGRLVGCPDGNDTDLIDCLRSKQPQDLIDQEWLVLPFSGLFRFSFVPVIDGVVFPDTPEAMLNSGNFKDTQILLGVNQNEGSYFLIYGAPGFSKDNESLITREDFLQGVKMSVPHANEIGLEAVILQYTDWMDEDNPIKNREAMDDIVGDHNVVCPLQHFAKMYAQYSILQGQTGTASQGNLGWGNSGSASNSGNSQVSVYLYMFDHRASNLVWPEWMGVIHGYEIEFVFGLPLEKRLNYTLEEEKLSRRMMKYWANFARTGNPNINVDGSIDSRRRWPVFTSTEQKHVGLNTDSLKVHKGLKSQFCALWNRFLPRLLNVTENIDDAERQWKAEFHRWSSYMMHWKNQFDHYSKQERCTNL
Sequence of Butyrylcholinesterase (Rattus norvegicus) (Q9JKC1 as listed by the source): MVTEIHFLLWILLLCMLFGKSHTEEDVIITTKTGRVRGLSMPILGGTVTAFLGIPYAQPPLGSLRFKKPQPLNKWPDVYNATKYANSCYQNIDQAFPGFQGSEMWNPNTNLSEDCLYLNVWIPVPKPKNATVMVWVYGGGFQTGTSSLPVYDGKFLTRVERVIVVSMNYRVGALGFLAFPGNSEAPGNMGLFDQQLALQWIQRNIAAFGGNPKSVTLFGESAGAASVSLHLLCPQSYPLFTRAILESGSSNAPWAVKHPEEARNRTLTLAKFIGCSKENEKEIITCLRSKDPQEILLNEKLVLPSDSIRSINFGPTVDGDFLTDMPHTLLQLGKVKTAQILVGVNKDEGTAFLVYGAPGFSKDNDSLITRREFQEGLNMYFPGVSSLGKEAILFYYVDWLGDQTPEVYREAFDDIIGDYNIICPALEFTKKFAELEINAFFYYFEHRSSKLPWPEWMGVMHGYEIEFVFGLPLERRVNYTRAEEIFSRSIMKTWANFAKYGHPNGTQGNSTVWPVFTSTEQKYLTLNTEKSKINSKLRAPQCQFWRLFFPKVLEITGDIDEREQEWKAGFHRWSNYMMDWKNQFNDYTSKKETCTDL
Sequence of Butyrylcholinesterase (Q9JKC1 whole entry): as the sequence (Q9JKC1 as listed by the source) above

`C#CCN1CCN(Cc2ccc(O)c3ncccc23)CC1` was tested, and the Activity (SH-SY5Y [1]) was “Non-toxic”, the Activity (SH-SY5Y [2]) was 60% and the Activity (SH-SY5Y [3]) was 87%. For the same compound, the Activity (SH-SY5Y [4]) was 98%.

For `CCN(C)C(=O)Oc1cccc([C@H](C)N(C)C)c1`, the Activity [5] was “tde” and the Activity [6] was “tde”.

With `C#CCN1CCN(Cc2ccc(OC(=O)N(C)C)c3ncccc23)CC1` the Activity [5] was “tde”, the Activity [6] was “tde” and the IC50 (Acetylcholinesterase) was 0.5 µM. For the same compound, the IC50 (Butyrylcholinesterase) was 42.6 µM, the Ratio IC50 (Rattus norvegicus) was 85 and the Activity [7] was “Active”. The Activity [8] was “Active”, the Activity (SH-SY5Y [1]) was “Non-toxic” and the Activity (SH-SY5Y [2]) was “Non-toxic”. For the same compound, the Activity (SH-SY5Y [3]) was “Toxic” and the Activity (SH-SY5Y [4]) was “Toxic”.
